PMC11931292 (Drug Design, Development and Therapy, 2025)

What was measured:
[1] = Pharmacokinetics study, single intravenous injection; assay type: in vivo, Sprague-Dawley (SD) rats; conditions: SD rats, single i.v. 10 mg/kg
In short: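 Male SD rats (180–220 g) were randomised to free drug or one of two nanoparticle formulations and anaesthetised with i.p. 2% sodium pentobarbital (3mg/100g). Each got a single i.v. dose of 10 mg/kg drug-equivalent. Blood was drawn by orbital bleeding at set times. Plasma was deproteinised with acetonitrile and centrifuged, and the supernatant was assayed by HPLC (C18, 30°C, 335 nm). Cmax, Tmax, t1/2, MRT and AUC0–∞ were derived.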

[2] = Organ toxicity: H&E histology and serum biochemistry; assay type: in vivo, SD rats; conditions: fourth day after injection
In short: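 On day 4 after injection, animals were euthanised. Heart, kidneys, liver, lungs and spleen were excised, rinsed in saline to remove blood, fixed in 4% paraformaldehyde for 72 h, and stained with hematoxylin and eosin.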

In vitro drug release = assay type: physicochemical; conditions: within 9 hours
H37Rv within RAW264.7 = assay: Intracellular inhibition, CFU assay in infected RAW264.7 cells; assay type: cell-based, Mycobacterium tuberculosis; conditions: 0.047 μg/mL drug, 72 hours, H37Rv MOI 1
In short: (§1)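 RAW264.7 macrophages were seeded at 1×10⁶ cells/well in 12-well plates and infected at MOI 1, for 24 h with BCG or 4 h with H37Rv. Cells were exposed to 0.047 μg/mL free drug or nanoparticles with equivalent drug for 72 h, washed three times with PBS, and lysed 10 min in PBS with 0.03% SDS. Lysates were serially diluted in 7H9, plated on 7H11, and CFU counted after 21 days at 37°C (three replicates).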

BCG within RAW264.7 = assay: as above; assay type: cell-based; conditions: 0.047 μg/mL drug, 72 hours, BCG MOI 1
In short: as §1

In the case of `CO[C@H]1/C=C/O[C@@]2(C)Oc3c(C)c(O)c4c(O)c(c(/C=N/N5CCN(C6CCCC6)CC5)c(O)c4c3C2=O)NC(=O)/C(C)=C\C=C\[C@H](C)[C@H](O)[C@@H](C)[C@@H](O)[C@@H](C)[C@H](OC(C)=O)[C@@H]1C` [RPT, Rifapentine], the “Time the drug persisted in the system” value [1] was 2 days, the “H&E histology of heart, spleen, liver, lungs and kidneys” value [2] was “no discernible abnormalities” and the “Cumulative release (initial burst release)” value (In vitro drug release) was “approximately 90.73%”. For the same compound, the “Intracellular antibacterial activity (CFU)” value (H37Rv within RAW264.7) was “exhibited inhibitory effects” and the “Intracellular antibacterial activity (CFU)” value (BCG within RAW264.7) was “exhibited inhibitory effects”.
